# Starred links: 1 amine or outer side, 2 acyl side, 3 side chain; linkers in the order of their positions; H or OH if unused. Positions of bridges follow the written chain, without caps; N, C: chain ends. Non-standard residues stand in square brackets, D forms with d. Residues, ends and D or L forms follow the SMILES beside them. *: point of attachment. pTerphenylCO(4''-OnC5H11) = CCCCCOc1ccc(-c2ccc(-c3ccc(C(=O)*)cc3)cc2)cc1; Orn(4R-OH,5R-OH) = O=C([C@H](C[C@@H](O)[C@@H](O)N[*:3])N[*:1])[*:2]; hTyr(3S-OH,4S-OH) = N[C@H](C(=O)O)[C@H](O)[C@@H](O)c1ccc(O)cc1; Pro(3S-OH,4S-Me) = C[C@H]1CN[C@H](C(=O)O)[C@H]1O; Hyp = O=C(O)[C@@H]1C[C@@H](O)CN1
# Experiments:
# Type in all cases: functional
# [1] = tested on: Candida dubliniensis; test: Antifungal activity against Candida dubliniensis FMR 10032 infected in immunosuppressed OF1 mouse assessed as fungal count in spleen at 1 mg/kg/day, iv […]
# Method in brief: (§1)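 Male OF1 mice, 10 per group, were immunosuppressed on infection day with cyclophosphamide 200 mg/kg i.p. plus 5-fluorouracil 150 mg/kg i.v., then challenged i.v. with 1.5 × 10^5 CFU. Drug was given at 1 mg/kg i.v. once daily for 5 days, starting 24 h after challenge. One day after treatment ended, kidney and spleen homogenates were plated in 10-fold dilutions on Sabouraud agar (35°C, 3 days) and mean log10 CFU was reported.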
# [2] = tested on: Candida dubliniensis; test: Antifungal activity against Candida dubliniensis 9456 by hemocytometry
# Method in brief: (§2)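 Minimal fungicidal concentration from the broth dilution test, defined as the lowest drug level giving ≥99.9% reduction in CFU/ml. Inocula were adjusted by hemocytometer.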
# [3] = tested on: Candida dubliniensis; test: Antifungal activity against Candida dubliniensis 10034 by hemocytometry; method in brief: as §2
# [4] = tested on: Candida dubliniensis; test: Antifungal activity against Candida dubliniensis FMR 10034 infected in immunosuppressed OF1 mouse assessed as fungal count in spleen at 1 mg/kg/day, iv […]; method in brief: as §1
# [5] = tested on: Candida dubliniensis; test: Antifungal activity against Candida dubliniensis 10032 after 24 hrs; conditions: Candida dubliniensis, 10032, 24 h
# Method in brief: (§3)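 CLSI M27-A3 broth microdilution. Yeast inoculum was adjusted with a hemocytometer. MIC was read at 24 h or 48 h as the lowest concentration giving 50% growth inhibition.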
# [6] = tested on: Candida dubliniensis; test: Antifungal activity against Candida dubliniensis 9453 after 24 hrs; conditions: Candida dubliniensis, 9453, 24 h; method in brief: as §3
# [7] = tested on: Candida dubliniensis; test: Antifungal activity against Candida dubliniensis FMR 10034 infected in OF1 mouse assessed as fungal count in kidney at 1 mg/kg/day, iv […]
# Method in brief: (§4)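 Immunocompetent male OF1 mice, 10 per group, were challenged i.v. with 1.5 × 10^7 CFU. Drug was given i.v. once daily at 1 or 10 mg/kg for 3 days, starting 24 h post-challenge; controls were untreated. Mice were killed 1 day after the last dose. Kidneys and spleen were homogenized in saline, serial 10-fold dilutions were plated on Sabouraud agar at 35°C for 3 days, and mean log10 CFU was reported.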
# [8] = tested on: Candida dubliniensis; test: Antifungal activity against Candida dubliniensis 9453 by hemocytometry; method in brief: as §2
# [9] = tested on: Candida dubliniensis; test: Antifungal activity against Candida dubliniensis FMR 10034 infected in immunosuppressed OF1 mouse assessed as fungal count in kidney at 1 mg/kg/day, iv […]; method in brief: as §1
# [10] = tested on: Candida dubliniensis; test: Antifungal activity against Candida dubliniensis FMR 10032 infected in OF1 mouse assessed as fungal count in kidney at 1 mg/kg/day, iv […]; method in brief: as §4
# [11] = tested on: Candida dubliniensis; test: Antifungal activity against Candida dubliniensis 9456 assessed as compound concentration at which paradoxical growth of observed after 48 hrs
# Method in brief: (§5)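 Broth dilution susceptibility testing of yeasts per CLSI reference method M27-A3, with inocula adjusted by hemocytometer count. Wells were read at 24 and 48 h. The paradoxical growth range is the span of drug concentrations (μg/ml) over which growth reappeared above the inhibitory concentration. Where growth occurred across the entire concentration range (trailing), no range was determined.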
# [12] = tested on: Candida dubliniensis; test: Antifungal activity against Candida dubliniensis 9453 assessed as compound concentration at which paradoxical growth of observed after 48 hrs; method in brief: as §5
# [13] = tested on: Candida dubliniensis; test: Antifungal activity against Candida dubliniensis FMR 10034 infected in OF1 mouse assessed as fungal count in kidney at 10 mg/kg/day, iv […]; method in brief: as §4
# [14] = tested on: Candida dubliniensis; test: Antifungal activity against Candida dubliniensis 9453 after 48 hrs; conditions: Candida dubliniensis, 9453, 48 h; method in brief: as §3
# [15] = tested on: Candida dubliniensis; test: Antifungal activity against Candida dubliniensis 10033 by hemocytometry; method in brief: as §2
# [16] = tested on: Candida dubliniensis; test: Antifungal activity against Candida dubliniensis FMR 10032 infected in immunosuppressed OF1 mouse assessed as fungal count in kidney at 1 mg/kg/day, iv […]; method in brief: as §1
# [17] = tested on: Candida dubliniensis; test: Antifungal activity against Candida dubliniensis 10035 after 24 hrs; conditions: Candida dubliniensis, 10035, 24 h; method in brief: as §3
# [18] = tested on: Candida dubliniensis; test: Antifungal activity against Candida dubliniensis 10035 after 48 hrs; conditions: Candida dubliniensis, 10035, 48 h; method in brief: as §3
# [19] = tested on: Candida dubliniensis; test: Antifungal activity against Candida dubliniensis 10031 by hemocytometry; method in brief: as §2
# [20] = tested on: Candida dubliniensis; test: Antifungal activity against Candida dubliniensis FMR 10034 infected in OF1 mouse assessed as fungal count in spleen at 10 mg/kg/day, iv […]; method in brief: as §4
# [21] = tested on: Candida dubliniensis; test: Antifungal activity against Candida dubliniensis 10032 by hemocytometry; method in brief: as §2
# [22] = tested on: Candida dubliniensis; test: Antifungal activity against Candida dubliniensis 10031 after 24 hrs; conditions: Candida dubliniensis, 10031, 24 h; method in brief: as §3
# [23] = tested on: Candida dubliniensis; test: Antifungal activity against Candida dubliniensis FMR 10032 infected in OF1 mouse assessed as fungal count in kidney at 10 mg/kg/day, iv […]; method in brief: as §4
# [24] = tested on: Candida dubliniensis; test: Antifungal activity against Candida dubliniensis 10034 after 24 hrs; conditions: Candida dubliniensis, 10034, 24 h; method in brief: as §3
# [25] = tested on: Candida dubliniensis; test: Antifungal activity against Candida dubliniensis 9456 after 24 hrs; conditions: Candida dubliniensis, 9456, 24 h; method in brief: as §3
# [26] = tested on: Candida dubliniensis; test: Antifungal activity against Candida dubliniensis FMR 10032 infected in OF1 mouse assessed as fungal count in spleen at 10 mg/kg/day, iv […]; method in brief: as §4
# [27] = tested on: Candida dubliniensis; test: Antifungal activity against Candida dubliniensis 10034 assessed as compound concentration at which paradoxical growth of observed after 48 hrs
# Method in brief: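 In the same broth dilution (CLSI M27-A3) tests, read at 24 or 48 h, this is the range of drug concentrations over which paradoxical growth appeared. It was not set when growth occurred across the whole tested range (trailing).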
# [28] = tested on: Candida dubliniensis; test: Antifungal activity against Candida dubliniensis FMR 10032 infected in OF1 mouse assessed as fungal count in spleen at 1 mg/kg/day, iv […]; method in brief: as §4
# [29] = tested on: Candida dubliniensis; test: Antifungal activity against Candida dubliniensis 10032 after 48 hrs; conditions: Candida dubliniensis, 10032, 48 h; method in brief: as §3
# [30] = tested on: Candida dubliniensis; test: Antifungal activity against Candida dubliniensis 9456 after 48 hrs; conditions: Candida dubliniensis, 9456, 48 h; method in brief: as §3
# [31] = tested on: Candida dubliniensis; test: Antifungal activity against Candida dubliniensis 10034 after 48 hrs; conditions: Candida dubliniensis, 10034, 48 h; method in brief: as §3
# [32] = tested on: Candida dubliniensis; test: Antifungal activity against Candida dubliniensis 10033 after 24 hrs; conditions: Candida dubliniensis, 10033, 24 h; method in brief: as §3
# [33] = tested on: Candida dubliniensis; test: Antifungal activity against Candida dubliniensis 10033 assessed as compound concentration at which paradoxical growth of observed after 48 hrs; method in brief: as §5
# [34] = tested on: Candida dubliniensis; test: Antifungal activity against Candida dubliniensis FMR 10034 infected in OF1 mouse assessed as fungal count in spleen at 1 mg/kg/day, iv […]; method in brief: as §4
# [35] = tested on: Candida dubliniensis; test: Antifungal activity against Candida dubliniensis 10031 after 48 hrs; conditions: Candida dubliniensis, 10031, 48 h; method in brief: as §3
# [36] = tested on: Candida dubliniensis; test: Antifungal activity against Candida dubliniensis 10033 after 48 hrs; conditions: Candida dubliniensis, 10033, 48 h; method in brief: as §3
compound,measurement,setting,value
"CCCCCOc1ccc(-c2ccc(-c3ccc(C(=O)N[C@H]4C[C@@H](O)[C@@H](O)NC(=O)[C@@H]5[C@@H](O)[C@@H](C)CN5C(=O)[C@H]([C@@H](C)O)NC(=O)[C@H]([C@H](O)[C@@H](O)c5ccc(O)cc5)NC(=O)[C@@H]5C[C@@H](O)CN5C(=O)[C@H]([C@@H](C)O)NC4=O)cc3)cc2)cc1 [ANIDULAFUNGIN] ({pTerphenylCO(4''-OnC5H11)}-[Orn(4R-OH,5R-OH)]T[Hyp][hTyr(3S-OH,4S-OH)]T[Pro(3S-OH,4S-Me)]; lactam 1-C)",log10cfu,[1],2.62
same,MFC,[2],> 16 µg/mL
same,MFC,[3],> 16 µg/mL
same,log10cfu,[4],2.96
same,MIC50,[5],< 0.03 µg/mL
same,MIC50,[6],< 0.03 µg/mL
same,log10cfu,[7],6.33
same,MFC,[8],> 16 µg/mL
same,log10cfu,[9],5.94
same,log10cfu,[10],5.65
same,Activity,[11],8 µg/mL
same,Activity,[12],4 µg/mL
same,log10cfu,[13],4.63
same,MIC50,[14],< 0.03 µg/mL
same,MFC,[15],2 µg/mL
same,log10cfu,[16],5.75
same,MIC50,[17],< 0.03 µg/mL
same,MIC50,[18],< 0.03 µg/mL
same,MFC,[19],> 16 µg/mL
same,log10cfu,[20],4.25
same,MFC,[21],2 µg/mL
same,MIC50,[22],< 0.03 µg/mL
same,log10cfu,[23],2.95
same,MIC50,[24],< 0.03 µg/mL
same,MIC50,[25],< 0.03 µg/mL
same,log10cfu,[26],2.64
same,Activity,[27],4 µg/mL
same,log10cfu,[28],4.21
same,MIC50,[29],< 0.03 µg/mL
same,MIC50,[30],< 0.03 µg/mL
same,MIC50,[31],< 0.03 µg/mL
same,MIC50,[32],< 0.03 µg/mL
same,Activity,[33],4 µg/mL
same,log10cfu,[34],4.54
same,MIC50,[35],< 0.03 µg/mL
same,MIC50,[36],0.06 µg/mL
